“Also recorded” adds a separate entry of the source. Read-outs that look alike come from different tables or passages of the source.
Tests used:
[1] = system: P. falciparum 3D7 strain parasites; assay: In vitro P. falciparum growth and proliferation assay; assay type: cell-based, Plasmodium falciparum; settings: for IC50: read-out: Pf3D7 IC50; for fold reduction in Pf3D7 activity: versus the comparator analogue named in the sentence
HepG2 cells [2] = assay: In vitro cytotoxicity assay; assay type: cell-based, human; settings: for HepG2/Pf3D7: ratio HepG2 IC50 / Pf3D7 IC50; for IC50: read-out: HepG2 IC50
histone H3K4me3 [3] = assay: Parasite histone methylation analysis; assay type: cell-based, P. falciparum 3D7; settings: 5-fold IC50, 12 hours, relative to DMSO control
Outline: (§1)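 3D7 cultures were exposed for 12 h to test compound, chloroquine or DMSO vehicle. Infected blood was saponin-treated (0.15% in PBS) to remove red cells, and freed parasites were lysed by bath sonication in 2% SDS for Western blot. Trimethyl-specific bands were quantified by densitometry, normalized to core histone H3 signal and expressed relative to DMSO-treated parasites.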

histone H3K9me3 [4] = assay: Parasite histone methylation analysis; assay type: cell-based, P. falciparum 3D7; settings: 5-fold IC50, 12 hours, relative to DMSO control
Outline: as §1

HepG2 cells [5] = settings: Table 5; ref [21]; cited from earlier work
[6] = system: highly synchronized P. falciparum parasites; settings: throughout the intraerythrocytic life cycle; ref [13]; cited from earlier work
histone H3K4me3 [7] = settings: ref [13]; cited from earlier work
histone H3K9me3 [8] = settings: ref [13]; cited from earlier work
[9] = ref [21]; cited from earlier work
[10] = system: chloroquine-sensitive and chloroquine-resistant parasites; settings: ref [13]; cited from earlier work
[11] = cited from earlier work
[12] = cited from earlier work; remark: listed apart in the source
[13] = microsomes, cited from earlier work
[14] = Plasmodium falciparum, 3D7, 72 h
[15] = P. falciparum 3D7 strain, three-day SYBR Green I assay
[16] = HepG2 cells, three days, CellTiterBlue

| Compound | IC50 [1, 14] [nM] | fold reduction in Pf3D7 activity [1] | IC50 [1, 15] [nM] | HepG2/Pf3D7 (HepG2 cells [2]) | IC50 (HepG2 cells [2]; [16]) [nM] | IC50 (HepG2 cells [2]; Homo sapiens, HepG2, 72 h) [nM] | also measured |
| --- | --- | --- | --- | --- | --- | --- | --- |
| COc1cc2nc(N3CCN(C)CC3)nc(NC(C)C)c2cc1OC [Compound 51, (Isopropyl)[6,7-dimethoxy-2-(4-methyl-1-piperazinyl)-4-quinazolinyl]amine] | > 300 | 7-17 fold |  |  |  |  |  |
| c1ccc(CN2CCC(Nc3nc(N4CCCCC4)nc4ccccc34)CC2)cc1 [Compound 74, (1-Benzyl-4-piperidyl)(2-piperidino-4-quinazolinyl)amine] | 385 |  |  |  |  |  |  |
| COc1cc2nc(N3CCCN(C)CC3)nc(OC3CCN(Cc4ccccc4)CC3)c2cc1OC [Compound 65, 4-(1-Benzyl-4-piperidyloxy)-6,7-dimethoxy-2-(4-methyl-1,4-diazepin-1-yl)quinazoline] |  |  | 1460 | 5.4 | 7900 |  |  |
| COc1cc2nc(N3CCN(c4ccccn4)CC3)nc(N(C)C3CCN(Cc4ccccc4)CC3)c2cc1OC [Compound 63, (1-Benzyl-4-piperidyl)-N-methyl{6,7-dimethoxy-2-[4-(2-pyridyl)-1-piperazinyl]-4-quinazolinyl}amine] | 472 | 10-20 fold |  | 20.4 |  | 9600 |  |
| COc1cc2nc(N3CCCN(C)CC3)nc(NC3CCN(Cc4ccccc4)CC3)c2cc1OC [Compound 1, (1-Benzyl-4-piperidyl)[6,7-dimethoxy-2-(4-methyl-1,4-diazepin-1-yl)-4-quinazolinyl]amine] | 43.4 |  |  | 110.6 |  |  | H3K4me3 levels in treated parasites (histone H3K4me3 [3]): decreased; H3K9me3 levels in treated parasites (histone H3K9me3 [4]): decreased; HepG2/3D7 (HepG2 cells [5]): 110.6; killing phenotype [6]: fast killing phenotype; H3K4me3 levels of the parasite (histone H3K4me3 [7]): decrease; also recorded: reduced; H3K9me3 levels of the parasite (histone H3K9me3 [8]): decrease; rat plasma t1/2 [9]: >4 h; potency against chloroquine-sensitive versus chloroquine-resistant parasites [10]: equally potent; logD pH 3 ([11]; pH 3): 0.5; logD pH 7.4 ([11]; pH 7.4): 5; solubility pH 2 ([12]; pH 2): >100 μg/ml; solubility pH 6.5 ([12]; pH 6.5): >100 μg/ml; rat microsome t1/2 [13]: 0.883 h; in vitro CLint ([13]; rat): 33 μl/min/mg protein |
| (1-Benzyl-4-piperidyl){6,7-dimethoxy-2-[4-(2-pyridyl)-1-piperazinyl]-4-quinazolinyl}amine [Compound 75] |  |  | 354 | 14.2 | 5000 |  |  |
| COc1cc2nc(N3CCCCC3)nc(N(C)C3CCN(Cc4ccccc4)CC3)c2cc1OC [Compound 61, (1-Benzyl-4-piperidyl)-N-methyl(6,7-dimethoxy-2-piperidino-4-quinazolinyl)amine] | 495 | 10-20 fold |  | 16.4 |  | 8100 |  |
| COc1cc2nc(N3C=CC=CC=C3)nc(NC3CCN(Cc4ccccc4)CC3)c2cc1OC [Compound 4, (1-Benzyl-4-piperidyl)[2-(1-azepinyl)-6,7-dimethoxy-4-quinazolinyl]amine] | 29.1 |  |  |  |  |  | Pf3D7 activity (in words) ([1]; P. falciparum 3D7 strain): comparable to 1 |
| COc1cc2nc(N3C=CC=CC=C3)nc(N(C)C3CCN(Cc4ccccc4)CC3)c2cc1OC [Compound 62, (1-Benzyl-4-piperidyl)-N-methyl[2-(1-azepinyl)-6,7-dimethoxy-4-quinazolinyl]amine] | 400 | 10-20 fold |  | 13.6 |  | 5400 |  |
| COc1cc2nc(N3CCCN(C)CC3)nc(N(C)C3CCN(Cc4ccccc4)CC3)c2cc1OC [Compound 60, (1-Benzyl-4-piperidyl)-N-methyl[6,7-dimethoxy-2-(4-methyl-1,4-diazepin-1-yl)-4-quinazolinyl]amine] |  | 10-20 fold | 159 | 37.9 | 6000 |  |  |
| CN1CCCN(c2nc(NC3CCN(Cc4ccccc4)CC3)c3ccccc3n2)CC1 [Compound 73, (1-Benzyl-4-piperidyl)[2-(4-methyl-1,4-diazepin-1-yl)-4-quinazolinyl]amine] |  |  | 101 | 69.6 | 7000 |  |  |
| COc1cc2nc(N3CCN(c4ccccn4)CC3)nc(OC3CCN(Cc4ccccc4)CC3)c2cc1OC [Compound 66, 4-(1-Benzyl-4-piperidyloxy)-6,7-dimethoxy-2-[4-(2-pyridyl)-1-piperazinyl]quinazoline] | 2060 |  |  | 7.7 |  | 15700 |  |
| CCN(CC)CCCC(C)Nc1ccnc2cc(Cl)ccc12 (stereo not drawn) [chloroquine] |  |  |  |  |  |  | H3K4me3 levels in treated parasites (histone H3K4me3 [3]): slight decrease; H3K9me3 levels in treated parasites (histone H3K9me3 [4]): slight increase |

Reference: publication PMC4177335 (ChemMedChem, 2014)
